This data set can be described thus: Toxicity liver stage against HepG2, at 10uM. The class given is cell-based. More on the design: test concentration 10 uM, cell line HepG2-A16-CD81EGFP. The note with it: human, HepG2-A16-CD81EGFP cells; read-out: INHIBITION
Summed up: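 Uninfected HepG2-A16-CD81EGFP cells, 3 × 10^3 per well, 1536-well, plated on prespotted compound at 10 μM final, parasite-free screening media added to match infected plates; puromycin 10 μM positive, DMSO 0.5% negative; run in parallel with 48 h PbLuc assay at 37 °C, 5% CO2; viability by CellTiter-Glo luminescence, normalized to controls.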
Turning to `O=C(C1SCCc2sccc21)N1CCN(C2CC2)C(=O)C1` (configuration not stated), the cytotoxicity at 10 µM was 3.24%.

For the compound `Cc1ccc(NC2CCN(C(=O)CCn3nc(C)cc3C)CC2)nn1`, the cytotoxicity at 10 µM was -9.66%.

As to `Cn1ccnc1COc1ccc(CO)cc1`, the cytotoxicity at 10 µM is -5.05%. `CSc1ccccc1NC(=O)CCC(=O)N(C)C1CCN(C)CC1`: the cytotoxicity at 10 µM was -2.91%. Turning to `CNC(=O)c1cccc(NC(=O)NCc2ccccc2)c1C`, the cytotoxicity at 10 µM is -1.67%. In the case of `O=C1CC2(CCSC2)C(=O)N1Cc1ncc(-c2cccc(F)c2)o1` (configuration not stated), the cytotoxicity at 10 µM stood at 10.3%. As for `CCOCc1cnc2n1CCN(C(=O)Cc1ccco1)C2C` (configuration not stated), the cytotoxicity at 10 µM was 3.53%.

With `OC1(CNCc2cnc(N3CCOCC3)nc2)CCCCC1`, the cytotoxicity at 10 µM was -2.41%. For `Cn1cccc1C(=O)N1CCn2cc(CN3CCCC3)nc2C1` the value was -72.3%; for `Cc1noc(C)c1CN1CCCC2(C1)CN(c1nncs1)CCO2` (configuration not stated), 0.922%; for `Cc1ccc(CNCc2nnc3n2CC(C(F)(F)F)CC3)o1` (configuration not stated), 9.87%. Take `O=C(c1cccnc1-n1cncn1)N1CCC(Nc2ccccc2)CC1`: the cytotoxicity at 10 µM is 7.1%.

Regarding `CC(C)Oc1ncc(C(=O)N2CCc3ccc(O)cc3C2)cc1Cl`, the cytotoxicity at 10 µM was determined as 1.61%.

Regarding `CCn1cnnc1CNC(=O)N(C)Cc1ccc2c(c1)OCCO2`, the cytotoxicity at 10 µM was -1.96%. Take `CCN1CCN(C(=O)c2cccn2Cc2ccccc2)CC1`: the cytotoxicity at 10 µM was -12.3%. Regarding `Cc1csc(N2CCN(C(=O)C(C(C)C)n3cncn3)CC2)n1` (configuration not stated), the cytotoxicity at 10 µM was -13.1%. Regarding `Cc1cc(CNC(=O)Cc2cccs2)ccc1S(C)(=O)=O`, the cytotoxicity at 10 µM is -2.74%. Turning to `COc1cc(N2CC[C@H](O)[C@@H]2Cc2cnn(C)c2)ncn1`, the cytotoxicity at 10 µM turned out to be 1.72%. For `O=C(NCC1CCS(=O)(=O)C1)N1CCN(c2cnccn2)CC1` (configuration not stated) the value was -7.21%; for `O=C(O)CC1COCCN1C(=O)C1(c2ccc(Cl)cc2)CCC1` (configuration not stated), -17.8%; for `COc1cc2c(cc1CNC(=O)Cc1ccc(C)nc1)OC(C)C2` (configuration not stated), -6.47%. `Cc1cnn(CC2CN(Cc3nc(C)c(C)o3)CCO2)c1` (configuration not stated): the cytotoxicity at 10 µM was -3.88%. On to `CCN(Cc1ccc(C#N)cc1F)C(=O)CN(C)CC(N)=O`, for which the cytotoxicity at 10 µM is 7.52%. Regarding `CCC(O)CN1CCN(C(=O)c2csc(COC)n2)CC1` (configuration not stated), the cytotoxicity at 10 µM amounted to 7.72%. Consider `CN(C)C(=O)NCc1cc2n(n1)CCN(CC1[C@H]3CNC[C@@H]13)C2` (some centres not stated), for which the cytotoxicity at 10 µM was -27.7%.

For the compound `COCCCN1Cc2cccc(NC(=O)c3ccccc3C)c2C1`, the cytotoxicity at 10 µM came to 13.4%. Take `CCn1nc(C)c2nc(C(C)C)nc(NCC(C)C)c21`: the cytotoxicity at 10 µM is 15.5%. Turning to `CC(O)CN1CCN(C(=O)Cc2ccccc2Cl)CC1` (configuration not stated), the cytotoxicity at 10 µM was -9.6%. `COC(=O)N1CCCN(Cn2nc(C)c(Br)c2C)CC1`: the cytotoxicity at 10 µM stood at 8.38%.

Turning to `CC(=O)N1CCC(Cc2cccc(-c3c(C)noc3C)n2)C1` (configuration not stated), the cytotoxicity at 10 µM worked out at 0.664%.

On to `COC(=O)c1cc(NC(=O)CCc2cscn2)ccc1C`, for which the cytotoxicity at 10 µM was -0.172%. On to `Cc1noc(C)c1CN(C)C(=O)Cn1c(=O)n(C)c2ccccc21`, for which the cytotoxicity at 10 µM was -4.32%. Take `Cc1nn(CC(C)C)c(C)c1CC(=O)N1CCCC(NS(C)(=O)=O)C1` (configuration not stated): the cytotoxicity at 10 µM came out at 6.29%. For `FC(F)(F)COc1cccc(-c2nc3c([nH]2)CCNC3)c1`, the cytotoxicity at 10 µM turned out to be 4.5%.

As to `CCCC(=O)NC1CCN(c2ccccc2S(=O)(=O)CC)CC1`, the cytotoxicity at 10 µM is -2.78%. As to `COCCN(Cc1ccoc1)C(=O)CSc1ccc(F)cc1`, the cytotoxicity at 10 µM is 1.04%.

`NC(=O)C1CCN(C(=O)c2ccc(Sc3ccccn3)cc2)CC1`: the cytotoxicity at 10 µM was 9.48%. Take `Cc1nnc(N2CCOC(CN(C)C)C2)c(C#N)c1C` (configuration not stated): the cytotoxicity at 10 µM is -9.95%. Regarding `CS(=O)(=O)N1CCOCC2(CCN(Cc3ccoc3)CC2)C1`, the cytotoxicity at 10 µM was 2.64%. For `CSc1nsc(SCC(=O)c2cc3c(cc2Cl)NC(=O)C3)n1` the value was 5.13%. Consider `Cc1noc(CN(C)CC2CCN(CCO)CC2)n1`, for which the cytotoxicity at 10 µM was determined as 5.82%. With `COC(=O)c1ccc(N2CCN(Cc3csc(C)n3)CC2)nn1`, the cytotoxicity at 10 µM is -1.7%. Take `COc1ccc(CN2CCc3nnc(COCCN(C)C)n3CC2)cc1`: the cytotoxicity at 10 µM is 4.5%. As to `CN(Cc1cc(C(C)(C)C)n[nH]1)C(=O)CCC(=O)NC1CCCC1`, the cytotoxicity at 10 µM is -2.12%. Then `CCc1ccc(-c2cn(CCSc3ncn[nH]3)nn2)nc1`, with -0.89%.

Turning to `Cc1cc(NC(=O)N2CCCC2C(C)(C)O)c2ncccc2c1` (configuration not stated), the cytotoxicity at 10 µM worked out at 6.87%. Regarding `Cc1cc(C(=O)N(C)Cc2ccn[nH]2)c(NC(=O)C(C)(C)C)s1`, the cytotoxicity at 10 µM is 2.72%. As for `O=C(Nc1ccc(F)cc1)C1CNCCN1C(=O)CC1CCCCC1` (configuration not stated), the cytotoxicity at 10 µM amounted to 7.01%. As to `Cc1nc(C)n(C2CCCN(C(=O)COCc3ccccc3)C2)n1` (configuration not stated), the cytotoxicity at 10 µM is -11%. Take `CN(Cc1ccccn1)C(=O)CNC(=O)N1CCc2ccccc2C1`: the cytotoxicity at 10 µM amounted to 2.8%.

With `O=c1cc(CNS(=O)(=O)C2CC2)nc2n1CCCNC2`, the cytotoxicity at 10 µM was determined as 7.83%. Turning to `c1csc(CN2CCCn3cnc(CN4CCCC4)c3C2)c1`, the cytotoxicity at 10 µM is -72.7%. For `Cc1ccc(C(=O)N2CC3(CCCCC3)c3cc(C(=O)O)ccc32)cn1`, the cytotoxicity at 10 µM came out at 11.2%. With `COCc1cn(CC2CCN(Cc3c(C)[nH]c4ccccc34)CC2)nn1`, the cytotoxicity at 10 µM was -5.36%. Take `CCC(=O)N1CCN(c2ccc(C(=O)OC)cc2)CC1C` (configuration not stated): the cytotoxicity at 10 µM is -13.5%. Consider `CNS(=O)(=O)c1ccc(CNC(=O)NCC2CCC2)cc1`, for which the cytotoxicity at 10 µM came to 6.26%. With `CCCOc1ccccc1CN[C@@H]1CCC[C@H]1Cc1cc(C)no1`, the cytotoxicity at 10 µM was -6.86%. For `CCn1cc(NC(=O)Nc2ccc3c(c2)OCCO3)cn1` the value was -1.04%; for `Cc1cccc(N2CCC3(CCCC(=O)N3)CC2)n1`, -3.8%.

As for `Cc1ccc(NCCCNC(=O)NCC2CCS(=O)(=O)C2)nc1` (configuration not stated), the cytotoxicity at 10 µM was determined as 17.2%.

In the case of `CN1C(=O)[C@@H]2CC[C@H]1CN(c1ncnc3ccsc13)C2`, the cytotoxicity at 10 µM was found to be 0.636%. Consider `COc1cnc(N2C[C@@H](CN3CCOCC3)[C@@H](CO)C2)nc1`, for which the cytotoxicity at 10 µM is -9.25%.

Regarding `CC(C)CN1CCn2c(COCc3cccnc3)nnc2C1`, the cytotoxicity at 10 µM was found to be 5.8%.

As for `CCS(=O)(=O)NC[C@]12COC[C@H]1CN(Cc1cccnc1OC)C2`, the cytotoxicity at 10 µM came out at 1.97%. As to `N#Cc1csc(CNCCOc2ncccc2Cl)c1`, the cytotoxicity at 10 µM came to 8.01%. Regarding `CC[C@H](CO)NC(=O)c1coc(COc2cccc(F)c2F)n1`, the cytotoxicity at 10 µM came out at 3.08%. For `CCn1cc(CNC2CCN(c3c(F)cccc3F)C2)cn1` (configuration not stated) the value was -2.93%; for `COc1ccc(C(=O)N2CCCC(n3nc(C)nc3C)C2)c(OC)c1` (configuration not stated), -18.2%; for `Cc1nc(C)c(CC(=O)NCc2cccnc2OC2CCCC2)c(=O)[nH]1`, -5.87%.

On to `O=C(NCc1cccnc1)N1CCSCC1CCO` (configuration not stated), for which the cytotoxicity at 10 µM is -1.46%.

On to `Cc1nc(O)cc(C2CCCN(Cc3c(Cl)cncc3Cl)C2)n1` (configuration not stated), for which the cytotoxicity at 10 µM is -5.4%. Regarding `O=C1CC(c2ccccc2)C2(CCN(Cc3ccncc3)CC2)N1` (configuration not stated), the cytotoxicity at 10 µM was -4.72%.

Take `Cc1cccc(NC(=O)NCC2(N3CCOCC3)CCSC2)c1` (configuration not stated): the cytotoxicity at 10 µM is 5.02%. Turning to `CC(C)(C)S(=O)(=O)CCNC1CSCCc2ccccc21` (configuration not stated), the cytotoxicity at 10 µM is -2.35%. As to `CCN1CC(COC(=O)c2ccc(N(C)C)cc2F)CC1=O` (configuration not stated), the cytotoxicity at 10 µM came out at 2.38%.

With `Cc1c(C(=O)N2CCC2(C)C)nnn1-c1cccc2cccnc12`, the cytotoxicity at 10 µM turned out to be 4.13%. For `Cn1cc(CN2CC[C@H]3[C@H]2CC(=O)N3Cc2ccncc2)cn1` the value was -5.87%; for `Cc1cccc(C(=O)N2CCCC2)c1NCC(=O)NC1(C#N)CCCC1`, -11.5%; for `Cc1ccc(-c2cn3c(n2)CO[C@@H](CNCc2cccnc2)C3)cc1`, -105%. Regarding `O=C(O)c1ccc(CN2CCCC(Cc3ccn[nH]3)C2)cc1` (configuration not stated), the cytotoxicity at 10 µM was -6.08%. With `COCC(=O)N1CCC2(C1)c1ccccc1S(=O)(=O)N2C` (configuration not stated), the cytotoxicity at 10 µM is 3.57%.

With `COC[C@H]1CCCN1c1nccc(-c2cnn(-c3ccccc3C)c2)n1`, the cytotoxicity at 10 µM came out at 8.63%. For `CCn1ncc(-c2cc(C(F)(F)F)nc(N3CCC(N)CC3)n2)c1C`, the cytotoxicity at 10 µM was -6%. `C[S+]([O-])CCNCc1ccc(OCc2cscn2)cc1` (configuration not stated): the cytotoxicity at 10 µM is -138%.

With `Cc1noc(C)c1CN1C[C@@H]2CCCO[C@@H]2[C@H](NS(C)(=O)=O)C1`, the cytotoxicity at 10 µM turned out to be 12.2%. Then `CC(O)C1CCN(Cc2nccn2CC(F)(F)F)CC1` (configuration not stated), with 4.29%. In the case of `COCCN1CC[C@@H]2OC(COCC(=O)N3CCCC3)CC[C@@H]21` (some centres not stated), the cytotoxicity at 10 µM is -3.29%.

With `CC(=O)c1cccc(S(=O)(=O)N2CSCC2C(=O)NCC(F)(F)F)c1` (configuration not stated), the cytotoxicity at 10 µM was 3.78%.

Consider `CCn1ncc2c1CCCC2NCc1cc(Cl)c(OC)c(OC)c1` (configuration not stated), for which the cytotoxicity at 10 µM was found to be 24.4%.

In the case of `c1cncc(OCc2n[nH]c3c2CN(Cc2cccs2)C3)c1`, the cytotoxicity at 10 µM is -113%. Consider `COCC(=O)N1CCC2(CCC2NC(=O)c2ccn(C)c2)CC1` (configuration not stated), for which the cytotoxicity at 10 µM is -76.4%. As for `Clc1cccc(CNc2cnn(CCN3CCCCC3)c2)c1`, the cytotoxicity at 10 µM is 0.889%. On to `Nc1cc2c(nn1)CCN(C(=O)c1cccc3c1OCO3)C2`, for which the cytotoxicity at 10 µM is -8.08%.

As for `CC(C)C(=O)NC1CCCc2nc(N3CCOCC3)ncc21` (configuration not stated), the cytotoxicity at 10 µM turned out to be 10.2%. For `O=C(NC1(c2nnn(CC3CC3)n2)CCCC1)c1ccccc1`, the cytotoxicity at 10 µM came to 6.48%.

Regarding `COCc1cncc2c1CCN(C(=O)c1ccc(C)o1)C2`, the cytotoxicity at 10 µM stood at 0.388%. `COCCC(=O)N[C@H]1CN(c2nc(C)c3c(n2)CCCC3)C[C@@H]1C1CC1`: the cytotoxicity at 10 µM is -12.8%.

The record behind these values is ChEMBL document CHEMBL4513216, “Probing the Open Global Health Chemical Diversity Library for Multistage-Active Starting Points for Next-Generation Antimalarials” (ACS Infect Dis, 2020).
